Reference: ChEMBL document CHEMBL1759916, “Bicyclo[2.2.2]octyltriazole inhibitors of 11β-hydoxysteroid dehydrogenase type 1. Pharmacological agents for the treatment of metabolic syndrome” (Bioorg Med Chem Lett, 2011)
The source made the active and inactive calls. The rule behind the calls is not given here.

How the values were obtained:
Mus musculus [1] = test: Inhibition of 11beta-HSD1 in ICR mouse assessed as inhibition of conversion of [3H]-cortisone to [3H]-cortisol at 10 mg/kg, po administered 16 hrs before [3H]-cortisone challenge; type: functional
In short: (§1)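 Mouse pharmacodynamic model. Compound given 10 mg/kg PO, then 3H-cortisone by tail vein injection 1, 4 or 16 h after dosing. […] Plasma compound levels were measured after the PD studies.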

Mus musculus [2] = test: Inhibition of 11beta-HSD1 in ICR mouse assessed as inhibition of conversion of [3H]-cortisone to [3H]-cortisol at 10 mg/kg, po administered 4 hrs before [3H]-cortisone challenge; type: functional; in short: as §1
[3] = Clearance in C57 mouse at 2 mg/kg, iv; type: ADME, organism-based; design: dose 2 mg/kg, route intravenous; conditions: in vivo
In short: (§2)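 Mouse PK from 2 mg/kg IV and 10 mg/kg oral dosing. The PO AUC is reported normalized to dose.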

[4] = Bioavailability in C57 mouse at 2 mg/kg, iv and 10 mg/kg, po; type: ADME, organism-based; conditions: in vivo; in short: as §2
[5] = Volume of distribution in C57 mouse at 2 mg/kg, iv and 10 mg/kg, po; type: ADME, organism-based; conditions: in vivo
[6] = Half life in C57 mouse at 2 mg/kg, iv and 10 mg/kg, po; type: ADME, organism-based; conditions: in vivo
[7] = Tmax in C57 mouse at 2 mg/kg, iv and 10 mg/kg, po; type: ADME, organism-based; conditions: in vivo
[8] = Clearance in Sprague-Dawley rat at 1 mg/kg, iv and 4 mg/kg, po; type: ADME, organism-based; conditions: in vivo
[9] = Volume of distribution in Sprague-Dawley rat at 1 mg/kg, iv and 4 mg/kg, po; type: ADME, organism-based; conditions: in vivo
[10] = Half life in Sprague-Dawley rat at 1 mg/kg, iv and 4 mg/kg, po; type: ADME, organism-based; conditions: in vivo
[11] = Tmax in Sprague-Dawley rat at 1 mg/kg, iv and 4 mg/kg, po; type: ADME, organism-based; conditions: in vivo
[12] = Bioavailability in Sprague-Dawley rat 1 mg/kg, iv and 4 mg/kg, po; type: ADME, organism-based; conditions: in vivo
[13] = Clearance in Beagle dog at 0.5 mg/kg, iv and 2 mg/kg, po; type: ADME, organism-based, Canis lupus familiaris; conditions: in vivo
[14] = Volume of distribution in Beagle dog at 0.5 mg/kg, iv and 2 mg/kg, po; type: ADME, organism-based, Canis lupus familiaris; conditions: in vivo
[15] = Half life in Beagle dog at 0.5 mg/kg, iv and 2 mg/kg, po; type: ADME, organism-based, Canis lupus familiaris; conditions: in vivo
[16] = Tmax in Beagle dog at 0.5 mg/kg, iv and 2 mg/kg, po; type: ADME, organism-based, Canis lupus familiaris; conditions: in vivo
[17] = Bioavailability in Beagle dog at 0.5 mg/kg, iv and 2 mg/kg, po; type: ADME, organism-based, Canis lupus familiaris; conditions: in vivo
[18] = Clearance in rhesus monkey at 0.5 mg/kg, iv and 2 mg/kg, po; type: ADME, organism-based, Macaca mulatta; conditions: in vivo
[19] = Volume of distribution in rhesus monkey at 0.5 mg/kg, iv and 2 mg/kg, po; type: ADME, organism-based, Macaca mulatta; conditions: in vivo
[20] = Half life in rhesus monkey at 0.5 mg/kg, iv and 2 mg/kg, po; type: ADME, organism-based, Macaca mulatta; conditions: in vivo
[21] = Tmax in rhesus monkey at 0.5 mg/kg, iv and 2 mg/kg, po; type: ADME, organism-based, Macaca mulatta; conditions: in vivo
[22] = Bioavailability in rhesus monkey at 0.5 mg/kg, iv and 2 mg/kg, po; type: ADME, organism-based, Macaca mulatta; conditions: in vivo
[23] = Solubility of the compound in water; type: physicochemical
[24] = Distribution coefficient, log D of the compound by HPLC analysis; type: physicochemical; conditions: octanol/water
[25] = target: T1, Nuclear receptor subfamily 1 group I member 2 (Homo sapiens, UniProt O75469); test: Activation of human PXR at 10 uM
T1 sequence (O75469 whole entry): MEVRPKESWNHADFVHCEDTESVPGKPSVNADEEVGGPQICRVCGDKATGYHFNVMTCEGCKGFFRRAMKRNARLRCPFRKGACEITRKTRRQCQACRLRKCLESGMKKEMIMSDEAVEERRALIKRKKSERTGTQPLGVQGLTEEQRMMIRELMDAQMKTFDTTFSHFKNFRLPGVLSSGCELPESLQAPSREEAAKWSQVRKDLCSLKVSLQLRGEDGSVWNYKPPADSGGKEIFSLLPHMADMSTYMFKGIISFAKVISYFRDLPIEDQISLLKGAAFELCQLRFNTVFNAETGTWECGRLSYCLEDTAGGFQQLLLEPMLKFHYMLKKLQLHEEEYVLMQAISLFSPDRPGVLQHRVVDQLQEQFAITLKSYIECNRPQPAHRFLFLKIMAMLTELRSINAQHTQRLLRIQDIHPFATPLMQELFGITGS
In short: (§3)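 Cyp induction potential assessed in human liver microsomes; read out as human PXR activation, with test compound at 10 μM.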

Mus musculus [26] = species: Mus musculus; test: Antiobesity activity in diet-induced obesity mouse model; type: functional, organism-based
Mus musculus [27] = species: Mus musculus; test: Antiatherosclerotic activity in Apo-E knockout mouse model; type: functional, organism-based
Mus musculus [28] = species: Mus musculus; test: Antidiabetic activity in B6-Ay mouse by oral glucose tolerance test; type: functional, organism-based
[29] = Induction of cytochrome P450 activity in human liver microsomes; type: ADME; in short: as §3
[30] = target: 11-beta-hydroxysteroid dehydrogenase 1 (Mus musculus, UniProt P50172); test: Inhibition of mouse 11beta-HSD1 expressed in CHO-K1 cells assessed as conversion of [3H]-cortisone to [3H]-cortisol by scintillation proximity assay; type: cell-based
[31] = target: T2, 11-beta-hydroxysteroid dehydrogenase type 2 (Mus musculus, UniProt P51661); test: Inhibition of mouse 11beta-HSD2 expressed in CHO-K1 cells assessed as conversion of [3H]-cortisol to [3H]-cortisone by scintillation proximity assay; type: cell-based
T2 sequence (P51661 whole entry): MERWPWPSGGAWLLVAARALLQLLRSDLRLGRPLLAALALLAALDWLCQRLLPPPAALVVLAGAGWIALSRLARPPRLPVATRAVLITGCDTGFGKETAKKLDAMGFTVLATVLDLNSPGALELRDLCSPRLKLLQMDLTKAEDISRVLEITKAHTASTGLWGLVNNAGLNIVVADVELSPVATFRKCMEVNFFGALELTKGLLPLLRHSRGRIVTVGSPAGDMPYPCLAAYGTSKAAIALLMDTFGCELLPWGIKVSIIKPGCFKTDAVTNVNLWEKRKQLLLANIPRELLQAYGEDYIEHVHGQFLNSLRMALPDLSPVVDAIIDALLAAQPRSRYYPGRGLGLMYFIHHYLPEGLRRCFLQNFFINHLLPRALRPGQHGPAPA
In short: (§4)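 Scintillation proximity assay (SPA). IC50 values are the average of two determinations.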

[32] = target: 11-beta-hydroxysteroid dehydrogenase 1 (Homo sapiens, UniProt P28845); test: Inhibition of human 11beta-HSD1 expressed in CHO-K1 cells assessed as conversion of [3H]-cortisone to [3H]-cortisol by scintillation proximity assay; type: cell-based; in short: as §4
[33] = target: T3, 11-beta-hydroxysteroid dehydrogenase type 2 (Homo sapiens, UniProt P80365); test: Inhibition of human 11beta-HSD2 expressed in CHO-K1 cells assessed as conversion of [3H]-cortisol to [3H]-cortisone by scintillation proximity assay; type: cell-based
T3 sequence (P80365 whole entry): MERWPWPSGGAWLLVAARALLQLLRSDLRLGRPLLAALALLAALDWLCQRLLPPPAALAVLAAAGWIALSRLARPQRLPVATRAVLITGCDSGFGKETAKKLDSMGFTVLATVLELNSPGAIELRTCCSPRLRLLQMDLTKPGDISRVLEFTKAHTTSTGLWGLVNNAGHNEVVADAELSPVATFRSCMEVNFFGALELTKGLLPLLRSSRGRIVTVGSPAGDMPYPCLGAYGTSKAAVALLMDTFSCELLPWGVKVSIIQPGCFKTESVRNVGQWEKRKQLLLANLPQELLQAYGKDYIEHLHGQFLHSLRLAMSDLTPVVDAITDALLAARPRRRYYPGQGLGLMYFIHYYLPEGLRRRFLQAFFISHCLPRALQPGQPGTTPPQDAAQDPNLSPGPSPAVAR

Mus musculus [34] = test: Inhibition of 11beta-HSD1 in ICR mouse assessed as inhibition of conversion of [3H]-cortisone to [3H]-cortisol at 10 mg/kg, po administered 1 hr before [3H]-cortisone challenge; type: functional; in short: as §1

Chain of 11-beta-hydroxysteroid dehydrogenase 1 (Mus musculus, UniProt P50172) (P50172 whole entry): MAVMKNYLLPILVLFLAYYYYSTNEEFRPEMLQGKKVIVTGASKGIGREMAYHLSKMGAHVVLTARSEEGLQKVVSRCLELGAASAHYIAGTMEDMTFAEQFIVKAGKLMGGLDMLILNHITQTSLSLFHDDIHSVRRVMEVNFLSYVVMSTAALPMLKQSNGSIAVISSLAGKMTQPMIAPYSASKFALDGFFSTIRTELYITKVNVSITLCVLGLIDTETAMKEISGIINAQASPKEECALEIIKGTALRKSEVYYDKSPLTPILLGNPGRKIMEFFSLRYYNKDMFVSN
Chain of 11-beta-hydroxysteroid dehydrogenase 1 (Homo sapiens, UniProt P28845) (P28845 whole entry): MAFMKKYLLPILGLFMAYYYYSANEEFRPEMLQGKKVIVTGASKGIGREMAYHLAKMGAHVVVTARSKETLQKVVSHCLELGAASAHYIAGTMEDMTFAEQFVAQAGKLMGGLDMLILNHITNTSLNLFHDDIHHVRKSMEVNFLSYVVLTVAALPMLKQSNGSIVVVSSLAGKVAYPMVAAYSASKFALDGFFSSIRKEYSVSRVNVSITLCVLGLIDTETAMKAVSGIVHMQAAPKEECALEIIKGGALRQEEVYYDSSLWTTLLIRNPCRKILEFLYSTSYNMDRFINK

## CCS(=O)(=O)CCC12CCC(c3nnc(-c4ccccc4C(F)(F)F)n3C)(CC1)CC2
Mus musculus [1]
  inhibition in vivo at 10 mg/kg: 76%
Mus musculus [2]
  inhibition in vivo at 10 mg/kg: 89%
[3]
  clearance: 2.1 mL/min/kg
[4]
  bioavailability: 24%
[5]
  Vd: 0.72 L/kg
[6]
  half-life: 4.8 h
[7]
  Tmax: 5 h
[8]
  clearance: 2.9 mL/min/kg
[9]
  Vd: 1.1 L/kg
[10]
  half-life: 4.9 h
[11]
  Tmax: 2 h
[12]
  bioavailability: 87%
[13]
  clearance: 1.9 mL/min/kg
[14]
  Vd: 1.7 L/kg
[15]
  half-life: 12.2 h
[16]
  Tmax: 2 h
[17]
  bioavailability: 59%
[18]
  clearance: 4 mL/min/kg
[19]
  Vd: 1.6 L/kg
[20]
  half-life: 6.5 h
[21]
  Tmax: 2 h
[22]
  bioavailability: 89%
[23]
  solubility: > 1000 µg/mL
[24]
  logD: 2.2
[25]
  Activity: < 10%
Mus musculus [26]
  Activity: Active
Mus musculus [27]
  Activity: Active
Mus musculus [28]
  Activity: Active
[29]
  Activity: Not Active

## Cn1c(-c2ccccc2C(F)(F)F)nnc1C12CCC(CCCC(C)(F)F)(CC1)CC2
Mus musculus [1]
  inhibition in vivo at 10 mg/kg: 94%
Mus musculus [2]
  inhibition in vivo at 10 mg/kg: 99%
[30]
  IC50: < 1 nM
[31]
  IC50: > 4000 nM
[32]
  IC50: < 1 nM
[33]
  IC50: > 4000 nM
[3]
  clearance: 14 mL/min/kg
[4]
  bioavailability: 36%

## CCCCCC12CCC(c3nnc4n3CCCCCC4)(CC1)CC2
Mus musculus [34]
  inhibition in vivo at 10 mg/kg: 71%
Mus musculus [2]
  inhibition in vivo at 10 mg/kg: 51%
[32]
  IC50: 4 nM
[4]
  bioavailability: 6%

## CC(=O)CCCC12CCC(c3nnc(-c4ccccc4C(F)(F)F)n3C)(CC1)CC2
Mus musculus [1]
  inhibition in vivo at 10 mg/kg: 32%
Mus musculus [2]
  inhibition in vivo at 10 mg/kg: 90%
[30]
  IC50: 1.3 nM
[31]
  IC50: > 4000 nM
[32]
  IC50: 1.2 nM
[33]
  IC50: 4000 nM
[3]
  clearance: 21 mL/min/kg
[4]
  bioavailability: 25%

## CCCCCC12CCC(c3nnc(-c4ccccc4C(F)(F)F)n3C)(CC1)CC2
Mus musculus [2]
  inhibition in vivo at 10 mg/kg: 98%
[31]
  IC50: > 4000 nM
[32]
  IC50: 1.8 nM
[33]
  IC50: 1300 nM
[3]
  clearance: 273 mL/min/kg
[4]
  bioavailability: 20%

## CC(O)CCCC12CCC(c3nnc(-c4ccccc4C(F)(F)F)n3C)(CC1)CC2 (configuration not stated)
Mus musculus [2]
  inhibition in vivo at 10 mg/kg: 97%
[30]
  IC50: 1.7 nM
[31]
  IC50: > 4000 nM
[32]
  IC50: < 1 nM
[33]
  IC50: > 1000 nM
[3]
  clearance: 88 mL/min/kg
[4]
  bioavailability: 21%

## CC(O)CCCC12CCC(c3nnc4n3CCCCCC4)(CC1)CC2 (configuration not stated)
Mus musculus [34]
  inhibition in vivo at 10 mg/kg: 67%
Mus musculus [2]
  inhibition in vivo at 10 mg/kg: 41%
[30]
  IC50: 19 nM
[32]
  IC50: 35 nM

## CCCS(=O)(=O)CCC12CCC(c3nnc(-c4ccccc4C(F)(F)F)n3C)(CC1)CC2
Mus musculus [1]
  inhibition in vivo at 10 mg/kg: 47%
Mus musculus [2]
  inhibition in vivo at 10 mg/kg: 89%
[30]
  IC50: 6.7 nM
[31]
  IC50: > 4000 nM
[32]
  IC50: 5.1 nM
[33]
  IC50: > 4000 nM
